Consider 20 compounds from ChEMBL document CHEMBL1132552, “Synthesis, characterization, and structure-activity relationships of amidine-substituted (bis)benzylidene-cycloketone olefin isomers as potent and selective factor Xa inhibitors” (J Med Chem, 1999).

pKi: −log10 of the molar value.

Chain of Coagulation factor X (P00742 41-179 limits assumed): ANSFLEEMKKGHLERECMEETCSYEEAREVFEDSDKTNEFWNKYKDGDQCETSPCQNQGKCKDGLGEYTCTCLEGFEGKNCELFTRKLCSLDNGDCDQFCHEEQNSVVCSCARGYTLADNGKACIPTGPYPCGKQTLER
Chain of Coagulation factor X (P00742 235-488 limits assumed): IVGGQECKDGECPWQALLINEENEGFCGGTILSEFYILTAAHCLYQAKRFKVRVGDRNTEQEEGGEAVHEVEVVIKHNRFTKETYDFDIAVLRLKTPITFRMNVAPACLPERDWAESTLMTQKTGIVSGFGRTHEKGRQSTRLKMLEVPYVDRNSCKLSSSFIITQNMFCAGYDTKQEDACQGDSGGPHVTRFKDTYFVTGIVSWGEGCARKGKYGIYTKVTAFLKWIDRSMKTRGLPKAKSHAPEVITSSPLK

The first assay deals with T1, Serine protease 1 (Bos taurus, UniProt P00760).
T1 sequence (P00760 whole entry): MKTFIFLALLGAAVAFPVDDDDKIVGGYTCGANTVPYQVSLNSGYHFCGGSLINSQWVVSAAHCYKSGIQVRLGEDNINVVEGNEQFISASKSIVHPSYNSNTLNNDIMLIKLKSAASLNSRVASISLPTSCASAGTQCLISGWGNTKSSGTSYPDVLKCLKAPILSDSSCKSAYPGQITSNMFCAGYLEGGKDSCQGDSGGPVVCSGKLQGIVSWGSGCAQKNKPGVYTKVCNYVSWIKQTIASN
The assay is described as follows: In vitro inhibition of bovine trypsin(Trp). The gist of the method:
(§1)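 Buffer was 150 mM NaCl, 2.5 mM CaCl₂, 50 mM Tris-HCl pH 7.5, 0.1% PEG 6000. Read in a microplate reader at ~23 °C in the dark across varying inhibitor concentrations. Ki from competitive treatment; duplicate runs.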
Turning to `N=C(N)c1ccc(/C=C2\CCCCCCC/C(=C\c3ccc(C(=N)N)cc3)C2=O)cc1`, the pKi (as a rule, the negative decadic logarithm of the Ki, by convention in mol/L) was 5.52.
As for `N=C(N)c1ccc(/C=C2/CCCCC/C(=C\c3ccc(C(=N)N)cc3)C2=O)cc1`, the negative-log Ki (pKi) was 7.52.
Take `C/N=C(\N)c1ccc(/C=C2\CCCC/C(=C\c3ccc(C(=N)N)cc3)C2=O)cc1`: the pKi was 6.08.
The same measure, in the same setting: the same measure for `N=C(N)c1ccc(/C=C2/CCCCCC/C(=C/c3ccc(C(=N)N)cc3)C2=O)cc1`: 6.72; for `COC(=O)C1C/C(=C/c2ccc(C(=N)N)cc2)C(=O)/C(=C/c2ccc(C(=N)N)cc2)C1` (stereo not given): 6.65.
Still for that read-out and setting: the same measure for `N=C(N)c1ccc(/C=C2/CC(C(=O)O)C/C(=C/c3ccc(C(=N)N)cc3)C2=O)cc1` (stereo not given): 6.37; for `CN(C)C(=N)c1ccc(/C=C2/CCCC/C(=C/c3ccc(C(=N)N(C)C)cc3)C2=O)cc1`: less than 5.30; for `N=C(N)c1ccc(/C=C2\CCC/C(=C\c3ccc(C(=N)N)cc3)C2=O)cc1`: 6.77.
The same measure, in the same setting: the same measure for `CCOC(=O)N1C/C(=C\c2ccc(C(=N)N)cc2)C(=O)/C(=C/c2ccc(C(=N)N)cc2)C1`: 6.90.
Turning to `N=C(N)c1ccc(/C=C2\CCCCCC/C(=C\c3ccc(C(=N)N)cc3)C2=O)cc1`, the pKi was 5.82.
On the same count and under the same terms, the same measure for `N=C(N)c1ccc(/C=C2\CCCC/C(=C/c3ccc(C(N)=O)cc3)C2=O)cc1`: 6.30; for `N=C(N)c1ccc(/C=C2\CCCC/C(=C\c3ccc(C(N)=O)cc3)C2=O)cc1`: less than 6.30; for `CCOC(=O)N1C/C(=C/c2ccc(C(=N)N)cc2)C(=O)/C(=C/c2ccc(C(=N)N)cc2)C1`: 7.21.
The same measure, in the same setting: the same measure for `N=C(N)c1ccc(/C=C2/CCCCCCC/C(=C\c3ccc(C(=N)N)cc3)C2=O)cc1`: 5.68; for `NC(=O)c1ccc(/C=C2/CCCC/C(=C/c3ccc(C(N)=O)cc3)C2=O)cc1`: less than 5.30; for `N=C(N)c1ccc(/C=C2\CC(C(=O)O)C/C(=C\c3ccc(C(=N)N)cc3)C2=O)cc1` (stereo not given): 6.06.
On the same count and under the same terms, under `N=C(N)c1ccc(/C=C2\CC/C(=C\c3ccc(C(=N)N)cc3)C2=O)cc1` stands 6.23.
The compound `N=C(N)c1ccc(/C=C2/CCCCCCC/C(=C/c3ccc(C(=N)N)cc3)C2=O)cc1` gave a pKi of 5.66.

A further assay concerns the target Coagulation factor X (Homo sapiens, UniProt P00742). The assay is described as follows: In vitro inhibition of human coagulation factor Xa (Xa) in a purified enzyme system. In a few lines: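 Buffer: 150 mM NaCl, 2.5 mM CaCl₂, 50 mM Tris-HCl pH 7.5, 0.1% PEG 6000. For very tight binding, enzyme was lowered to 0.1 nM, or data at 0.3 and 1 nM enzyme were fitted to a modified Morrison equation.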
`N=C(N)c1ccc(/C=C2\CCCCCCC/C(=C\c3ccc(C(=N)N)cc3)C2=O)cc1` showed a negative-log Ki (pKi) of 6.02.
`CN(C)C(=N)c1ccc(/C=C2\CCCC/C(=C\c3ccc(C(=N)N(C)C)cc3)C2=O)cc1` showed a pKi of less than 5.30.
`N=C(N)c1ccc(/C=C2/CCCCC/C(=C\c3ccc(C(=N)N)cc3)C2=O)cc1` showed a pKi of 6.89.
Same read-out and setting: under `N=C(N)c1ccc(/C=C2/CCCCCC/C(=C/c3ccc(C(=N)N)cc3)C2=O)cc1` stands 8.55.
Still for that read-out and setting: under `COC(=O)C1C/C(=C/c2ccc(C(=N)N)cc2)C(=O)/C(=C/c2ccc(C(=N)N)cc2)C1` (stereo not given) stands less than 6.30; under `N=C(N)c1ccc(/C=C2/CC(C(=O)O)C/C(=C/c3ccc(C(=N)N)cc3)C2=O)cc1` (stereo not given), 8.16; under `CN(C)C(=N)c1ccc(/C=C2/CCCC/C(=C/c3ccc(C(=N)N(C)C)cc3)C2=O)cc1`, 5.80.
The same measure, in the same setting: the same measure for `CCOC(=O)N1C/C(=C\c2ccc(C(=N)N)cc2)C(=O)/C(=C/c2ccc(C(=N)N)cc2)C1`: less than 5.30; for `N=C(N)c1ccc(/C=C2\CCCCCC/C(=C\c3ccc(C(=N)N)cc3)C2=O)cc1`: 6.41; for `N=C(N)c1ccc(/C=C2\CCCC/C(=C/c3ccc(C(N)=O)cc3)C2=O)cc1`: 5.73.
`N=C(N)c1ccc(/C=C2\CCCC/C(=C\c3ccc(C(N)=O)cc3)C2=O)cc1`: the negative logarithm of the Ki (pKi) is less than 6.30.
`CCOC(=O)N1C/C(=C/c2ccc(C(=N)N)cc2)C(=O)/C(=C/c2ccc(C(=N)N)cc2)C1`: the negative-log Ki (pKi) was 6.65.
The same measure, in the same setting: under `NC(=O)c1ccc(/C=C2/CCCC/C(=C/c3ccc(C(N)=O)cc3)C2=O)cc1` stands less than 5.30; under `N=C(N)c1ccc(/C=C2\CC(C(=O)O)C/C(=C\c3ccc(C(=N)N)cc3)C2=O)cc1` (stereo not given), 4.61.
On the same count and under the same terms, the same measure for `NC(=O)c1ccc(/C=C2/CCCC/C(=C\c3ccc(C(N)=O)cc3)C2=O)cc1`: less than 5.30.
On the same count and under the same terms, under `N=C(N)c1ccc(/C=C2\CC/C(=C\c3ccc(C(=N)N)cc3)C2=O)cc1` stands 5.34.

Another assay concerns the target T1, Serine protease 1. The assay can be described thus: In vitro inhibition of bovine trypsin (Trp). The gist of the method:
as §1
Compound `CN(C)C(=N)c1ccc(/C=C2\CCCC/C(=C\c3ccc(C(=N)N(C)C)cc3)C2=O)cc1` showed a negative-log Ki (pKi) of less than 5.30.

The target of another assay is Prothrombin (Homo sapiens, UniProt P00734). The assay is described as follows: In vitro inhibition of human thrombin(FIIa). The gist of the method: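 Medium: 150 mM NaCl, 2.5 mM CaCl₂, 50 mM Tris-HCl pH 7.5, 0.1% PEG 6000. Microplate reader readings at room temperature (~23 °C), light excluded, varying inhibitor concentrations. Competitive Ki derived; assays in duplicate.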
`N=C(N)c1ccc(/C=C2\CCCCCCC/C(=C\c3ccc(C(=N)N)cc3)C2=O)cc1` showed a pKi of 6.14.
The same measure, in the same setting: the same measure for `CN(C)C(=N)c1ccc(/C=C2\CCCC/C(=C\c3ccc(C(=N)N(C)C)cc3)C2=O)cc1`: less than 5.30; for `N=C(N)c1ccc(/C=C2/CCCCCC/C(=C/c3ccc(C(=N)N)cc3)C2=O)cc1`: 6.54.
Take `COC(=O)C1C/C(=C/c2ccc(C(=N)N)cc2)C(=O)/C(=C/c2ccc(C(=N)N)cc2)C1` (stereo not given): the pKi is 6.22.
The same measure, in the same setting: under `N=C(N)c1ccc(/C=C2/CC(C(=O)O)C/C(=C/c3ccc(C(=N)N)cc3)C2=O)cc1` (stereo not given) stands less than 4.30.
Same read-out and setting: the same measure for `CN(C)C(=N)c1ccc(/C=C2/CCCC/C(=C/c3ccc(C(=N)N(C)C)cc3)C2=O)cc1`: less than 5.30; for `CCOC(=O)N1C/C(=C\c2ccc(C(=N)N)cc2)C(=O)/C(=C/c2ccc(C(=N)N)cc2)C1`: 5.48; for `N=C(N)c1ccc(/C=C2\CCCCCC/C(=C\c3ccc(C(=N)N)cc3)C2=O)cc1`: 5.43.
Still for that read-out and setting: under `N=C(N)c1ccc(/C=C2\CCCC/C(=C/c3ccc(C(N)=O)cc3)C2=O)cc1` stands 6.46; under `N=C(N)c1ccc(/C=C2\CCCC/C(=C\c3ccc(C(N)=O)cc3)C2=O)cc1`, less than 6.30.
As to `CCOC(=O)N1C/C(=C/c2ccc(C(=N)N)cc2)C(=O)/C(=C/c2ccc(C(=N)N)cc2)C1`, the negative logarithm of the Ki (pKi) was 6.20.
Same read-out and setting: under `N=C(N)c1ccc(/C=C2/CCCCCCC/C(=C\c3ccc(C(=N)N)cc3)C2=O)cc1` stands 6.82; under `NC(=O)c1ccc(/C=C2/CCCC/C(=C/c3ccc(C(N)=O)cc3)C2=O)cc1`, 5.54; under `N=C(N)c1ccc(/C=C2\CC(C(=O)O)C/C(=C\c3ccc(C(=N)N)cc3)C2=O)cc1` (stereo not given), 4.67.
Same read-out and setting: the same measure for `N=C(N)c1ccc(/C=C2\CC/C(=C\c3ccc(C(=N)N)cc3)C2=O)cc1`: 5.66.
